Assays:
[1] = tested on: HCT-15; assay: In vitro cytotoxicity expressed as concentration that inhibits 50% of HCT 15 (colon) sensitive variant cell proliferation; format: functional, cell-based; conditions: Homo sapiens
Summary of the method: (§1)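 Cells were kept at 37 °C in sealed dishes of MEM with 10% heat-inactivated FCS plus glutamine, penicillin, streptomycin and gentamycin. […] Cells were plated at 10 000 cells/mL for 24 h, then given nine concentrations from 10^-5 to 10^-9 M. Growth was read by MTT colorimetric assay.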

[2] = (§2) In vitro cytotoxicity expressed as concentration that inhibits 50% of J82 (bladder) resistant variant cell proliferation; format: functional; conditions: Homo sapiens; summary of the method: as §1
[3] = as §2; format: functional; conditions: Homo sapiens; summary of the method: as §1; remark: listed apart in the source
[4] = tested on: K562; assay: In vitro cytotoxicity expressed as concentration that inhibits 50% of K562R (resistant clone) cell proliferation; format: functional, cell-based; conditions: Homo sapiens
[5] = tested on: K562; assay: In vitro cytotoxicity expressed as concentration that inhibits 50% of K562S (sensitive clone)cell proliferation; format: functional, cell-based; conditions: Homo sapiens
[6] = tested on: LoVo; assay: In vitro cytotoxicity expressed as concentration that inhibits 50% of LoVo (colon) resistant cell proliferation; format: functional, cell-based; conditions: Homo sapiens; summary of the method: as §1
[7] = tested on: T-24; assay: In vitro cytotoxicity expressed as concentration that inhibits 50% of T24 (bladder) resistant variant cell proliferation; format: functional, cell-based; conditions: Homo sapiens; summary of the method: as §1
[8] = tested on: U373 MG; assay: In vitro cytotoxicity expressed as concentration that inhibits 50% of U373 (glioblastoma) sensitive variant cell proliferation; format: functional, cell-based, U-373MG ATCC; conditions: Homo sapiens; summary of the method: as §1
[9] = In vitro cytotoxicity expressed as concentration that inhibits 50% of U373 (glioblastoma) resistant variant cell proliferation; format: functional, cell-based, U-373MG ATCC; conditions: Homo sapiens, U373 MG; summary of the method: as §1
[10] = tested on: U-87 MG; assay: In vitro cytotoxicity expressed as concentration that inhibits 50% of U87 (glioblastoma) resistant variant cell proliferation; format: functional, cell-based, U-87MG ATCC; conditions: Homo sapiens; summary of the method: as §1
[11] = tested on: U-87 MG; assay: In vitro cytotoxicity expressed as concentration that inhibits 50% of U87 (glioblastoma) sensitive variant cell proliferation; format: functional, cell-based, U-87MG ATCC; conditions: Homo sapiens; summary of the method: as §1
[12] = tested on: Vero; assay: In vitro cytotoxicity expressed as conc. that inhibits 50% of VERO(monkey kidney) cell proliferation; format: functional, cell-based; conditions: Chlorocebus sabaeus
Summary of the method: (§3)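 KB and VERO monolayers in medium 199 with 10% newborn calf serum, 12 × 10^4 cells seeded per well. Serial dilutions from a DMSO or water stock were added at seeding, with final DMSO below 1%. Cultures were held 48 h at 37 °C in 5% CO2. Viability was then measured after 18 h in neutral red medium, SDS lysis and dye absorbance at 540 nm.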

[13] = tested on: HCT-15; assay: In vitro cytotoxicity expressed as concentration that inhibits 50% of HCT 15 (colon) resistant variant cell proliferation; format: functional, cell-based; conditions: Homo sapiens; summary of the method: as §1
[14] = tested on: HCT-116; assay: In vitro cytotoxicity expressed as concentration that inhibits 50% of HCT(human colon carcinoma)116 cell proliferation; format: functional, cell-based
[15] = species on record: Homo sapiens; assay: In vitro cytotoxicity expressed as conc. that inhibits 50% of KB (human) cell proliferation; format: functional; summary of the method: as §3
[16] = tested on: LoVo; assay: In vitro cytotoxicity expressed as concentration that inhibits 50% of LoVo (colon) sensitive variant cell proliferation; format: functional, cell-based; conditions: Homo sapiens; summary of the method: as §1
[17] = tested on: T-24; assay: In vitro cytotoxicity expressed as concentration that inhibits 50% of T24 (bladder) sensitive variant cell proliferation; format: functional, cell-based; conditions: Homo sapiens; summary of the method: as §1
[18] = In vitro cytotoxicity expressed as concentration that inhibits 50% of J82 (bladder) sensitive variant cell proliferation; format: functional; conditions: Homo sapiens; summary of the method: as §1
[19] = tested on: K562; assay: In vitro cytotoxicity expressed as concentration that inhibit 50% of K562R (resistant clone) cell proliferation; format: functional, cell-based; conditions: Homo sapiens

SMILES | IC50 [1] | IC50 [2] | IC50 [3] | IC50 [4] | IC50 [5] | IC50 [6] | IC50 [7] | IC50 [8] | IC50 [9] | IC50 [10] | IC50 [11] | IC50 [12] | IC50 [13] | IC50 [14] | IC50 [15] | IC50 [16] | IC50 [17] | IC50 [18] | IC50 [19]
CO[C@H]1Nc2cc3c(cc2C(=O)N2C=C(/C=C/C(=O)N(C)C)C[C@@H]12)OCO3 | 8 nM | 10 nM | 10 nM | 0.03 µM | 50 nM | 9 nM | 10 nM | 30 nM | 37 nM | 38 nM | 40 nM | 20 nM | 7 nM | 20 nM | 5 nM | 9 nM | 10 nM | – | –
CO[C@@]12[C@H](COC(N)=O)C3=C(C(=O)C(C)=C(N)C3=O)N1C[C@@H]1N[C@@H]12 [MITOMYCIN] | – | – | – | – | – | – | – | – | – | – | – | – | – | – | 500 nM | – | – | – | –
COc1cccc2c1C(=O)c1c(O)c3c(c(O)c1C2=O)C[C@@](O)(C(=O)CO)C[C@@H]3O[C@H]1C[C@H](N)[C@H](O)[C@H](C)O1 [DOXORUBICIN] | 50 nM | > 10000 nM | – | 7 µM | 50 nM | 80 nM | > 10000 nM | 10 nM | 130 nM | 140 nM | 60 nM | 5000 nM | 80 nM | – | 100 nM | 8 nM | 20 nM | 30 nM | –
CN(C)C(=O)/C=C/C1=CN2C(=O)c3cc4c(cc3NC(S(=O)(=O)O)[C@@H]2C1)OCO4 (some centres not stated) [SODIUM BISULFITE ADDUCT] | – | – | – | – | – | – | – | – | – | – | – | 50 nM | – | 25 nM | 50 nM | – | – | – | –
CO[C@H]1Nc2ccccc2C(=O)N2C=C(/C=C/C(=O)N(C)C)C[C@@H]12 | – | – | – | – | 85 nM | – | – | – | – | – | – | 75 nM | – | 50 nM | 86 nM | – | – | – | 120 nM

Reference: ChEMBL document CHEMBL1134670, “Synthesis and cytotoxicity on sensitive and doxorubicin-resistant cell lines of new pyrrolo[2,1-c][1,4]benzodiazepines related to anthramycin” (J Med Chem, 2001)
